ChEMBL document CHEMBL4043160, “Facile alkylation of 4-nitrobenzotriazole and its platelet aggregation inhibitory activity” (Bioorg Med Chem, 2017)
Activity calls are given as the source filed them. No cut-off for these calls is given here.

Biological target: P2Y purinoceptor 12 (Homo sapiens) (UniProt Q9H244)
Assay: Agonist activity at P2Y12 in human platelets assessed as effect on VASP phosphorylation at 200 uM by CY-QUANT VASP/P2Y12 ELISA method
Method in brief: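 VASP phosphorylation read by CY-QUANT VASP/P2Y12 ELISA kit, run per manufacturer's instructions. Platelets were exposed to PGE1, and PGE1-induced phosphorylation was set as 100%. ADP served as the P2Y12 agonist reference. Compounds were tested at 200 µM together with ADP. Per se effect at 200 µM was checked with PGE1 alone, without ADP.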

Sequence of P2Y purinoceptor 12 (Homo sapiens) (Q9H244 whole entry): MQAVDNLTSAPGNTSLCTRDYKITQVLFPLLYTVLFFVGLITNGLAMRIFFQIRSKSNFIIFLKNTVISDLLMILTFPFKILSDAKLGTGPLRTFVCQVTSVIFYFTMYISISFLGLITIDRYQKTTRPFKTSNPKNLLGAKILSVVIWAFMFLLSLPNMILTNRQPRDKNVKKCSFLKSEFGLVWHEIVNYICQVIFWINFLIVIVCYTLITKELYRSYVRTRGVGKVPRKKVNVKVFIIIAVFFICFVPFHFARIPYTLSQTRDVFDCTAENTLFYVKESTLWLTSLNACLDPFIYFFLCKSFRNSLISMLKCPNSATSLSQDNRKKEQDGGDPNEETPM

Row | SMILES | Activity
1 | CCCCn1nnc2c([N+](=O)[O-])cccc21 | inactive
2 | CCCn1nnc2c([N+](=O)[O-])cccc21 | inactive
3 | O=C(c1ccccc1)n1nnc2c([N+](=O)[O-])cccc21 | inactive
4 | O=[N+]([O-])c1cccc2nn(CCCCl)nc12 | inactive
5 | Cn1nc2cccc([N+](=O)[O-])c2n1 | inactive
6 | CCn1nnc2c([N+](=O)[O-])cccc21 | inactive
7 | Cn1nnc2cccc([N+](=O)[O-])c21 | inactive
8 | CCCCCCn1nc2cccc([N+](=O)[O-])c2n1 | inactive
9 | CCCCCCCn1nc2cccc([N+](=O)[O-])c2n1 | inactive
10 | Cc1ccc(S(=O)(=O)n2nnc3c([N+](=O)[O-])cccc32)cc1 | inactive
11 | O=[N+]([O-])c1cccc2c1nnn2Cc1ccccc1 | inactive
12 | CCCCCCn1nnc2c([N+](=O)[O-])cccc21 | inactive
13 | CCCCn1nc2cccc([N+](=O)[O-])c2n1 | inactive
14 | CCCCCCCCn1nnc2c([N+](=O)[O-])cccc21 | inactive
15 | CCCCCn1nc2cccc([N+](=O)[O-])c2n1 | inactive
16 | O=[N+]([O-])c1cccc2nn(Cc3ccccc3)nc12 | inactive
17 | CCn1nc2cccc([N+](=O)[O-])c2n1 | inactive
18 | Cn1nnc2c([N+](=O)[O-])cccc21 | inactive
19 | CCCCCCCCn1nc2cccc([N+](=O)[O-])c2n1 | inactive
20 | CCCCCn1nnc2c([N+](=O)[O-])cccc21 | inactive
21 | CCCn1nc2cccc([N+](=O)[O-])c2n1 | inactive
22 | CCCCCCCn1nnc2c([N+](=O)[O-])cccc21 | inactive
23 | O=[N+]([O-])c1cccc2c1nnn2CCCCl | inactive
